From ChEMBL document CHEMBL5029182, “Discovery of aryl aminothiazole γ-secretase modulators with novel effects on amyloid β-peptide production” (Bioorg Med Chem Lett, 2021)
Calls of active or inactive are those of the source. The calls are words filed in the database; no cut-off is given here.

Tests used:
Format in all cases: cell-based
[1] = biological target: T1, Gamma-secretase (Homo sapiens) (UniProt Q96BI3+Q9NZ42+Q8WW43+P49768+Q92542+P49810); test: Modulation of gamma secretase in HEK293 cells expressing APP-C99 assessed as increase in Abeta37 levels incubated for 2 hrs by sandwich ELISA; conditions: filed as modulator
Method in brief: (§1)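 HEK293 cells transiently transfected with C99 (APP C-terminal fragment carrying a signal sequence for membrane insertion) and treated over a concentration range. Secreted Aβ37, Aβ38, Aβ40 and Aβ42 in medium each detected by a specific two-antibody sandwich ELISA. Levels expressed relative to DMSO vehicle alone.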

[2] = biological target: T1, Gamma-secretase (Homo sapiens); test: Modulation of gamma secretase in HEK293 cells expressing APP-C99 assessed as increase in Abeta38 levels incubated for 2 hrs by sandwich ELISA; conditions: filed as modulator; method in brief: as §1
[3] = biological target: T1, Gamma-secretase (Homo sapiens); test: Modulation of gamma secretase in HEK293 cells expressing APP-C99 assessed as decrease in Abeta40 levels incubated for 2 hrs by sandwich ELISA; method in brief: as §1
[4] = biological target: T1, Gamma-secretase (Homo sapiens); test: Modulation of gamma secretase in HEK293 cells expressing APP-C99 assessed as decrease in Abeta42 levels incubated for 2 hrs by sandwich ELISA; method in brief: as §1
[5] = biological target: T1, Gamma-secretase (Homo sapiens); test: Modulation of gamma secretase in HEK293 cells expressing APP-C99 assessed as effect on amyloid beta peptide levels at up to 10 uM incubated for 2 hrs by sandwich ELISA; conditions: dose microM <=10, time 2.0 hrs
Method in brief: (§2)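 Concentration-response in HEK293 cells stably expressing C99 (APP C-terminal 99 residues with signal sequence), up to a maximum of 10 μM. Secreted Aβ37, Aβ38, Aβ40 and Aβ42 in medium each measured by a specific sandwich ELISA. Total secreted Aβ also determined by ELISA. Levels compared against DMSO vehicle alone.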

[6] = biological target: T1, Gamma-secretase (Homo sapiens); test: Modulation of gamma secretase in HEK293 cells expressing APP-C99 assessed as increase in Abeta37 levels at up to 10 uM incubated for 2 hrs by sandwich ELISA; conditions: filed as modulator, dose microM <=10, time 2.0 hrs; method in brief: as §2
[7] = biological target: T1, Gamma-secretase (Homo sapiens); test: Modulation of gamma secretase in HEK293 cells expressing APP-C99 assessed as increase in Abeta38 levels at up to 10 uM incubated for 2 hrs by sandwich ELISA; conditions: dose microM <=10, time 2.0 hrs; method in brief: as §2
[8] = biological target: T1, Gamma-secretase (Homo sapiens); test: Modulation of gamma secretase in HEK293 cells expressing APP-C99 assessed as decrease in Abeta40 levels at up to 10 uM incubated for 2 hrs by sandwich ELISA; conditions: dose microM <=10, time 2.0 hrs; method in brief: as §2
[9] = biological target: T1, Gamma-secretase (Homo sapiens); test: Modulation of gamma secretase in HEK293 cells expressing APP-C99 assessed as decrease in Abeta42 levels at up to 10 uM incubated for 2 hrs by sandwich ELISA; conditions: dose microM <=10, time 2.0 hrs; method in brief: as §2
[10] = biological target: T1, Gamma-secretase (Homo sapiens); test: Modulation of gamma secretase in HEK293 cells expressing APP-C99 assessed as increase in Abeta37 levels at 5 uM incubated for 2 hrs by sandwich ELISA
Method in brief: (§3)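 HEK293 cells stably expressing C99 with signal sequence, grown in 24-well plates. Single compound concentration 5 μM as initial screen. Aβ37, Aβ38, Aβ40 and Aβ42 secreted into medium each quantified by a specific two-antibody sandwich ELISA. Levels compared with DMSO vehicle alone.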

[11] = biological target: T1, Gamma-secretase (Homo sapiens); test: Modulation of gamma secretase in HEK293 cells expressing APP-C99 assessed as increase in Abeta38 levels at 5 uM incubated for 2 hrs by sandwich ELISA; method in brief: as §3
[12] = biological target: T1, Gamma-secretase (Homo sapiens); test: Modulation of gamma secretase in HEK293 cells expressing APP-C99 assessed as decrease in Abeta40 levels at 5 uM incubated for 2 hrs by sandwich ELISA; method in brief: as §3
[13] = biological target: T1, Gamma-secretase (Homo sapiens); test: Modulation of gamma secretase in HEK293 cells expressing APP-C99 assessed as decrease in Abeta42 levels at 5 uM incubated for 2 hrs by sandwich ELISA; method in brief: as §3

Activity [12]	Activity [13]	Activity ([10]; filed as modulator)	Activity ([11]; filed as modulator)	SMILES	further results
inactive	inactive	Active	Active	Cc1cn(-c2ccc(-c3csc(Nc4cccc(F)c4)n3)cc2F)cn1	–
inactive	inactive	–	–	Cc1cn(-c2ccc(-c3csc(Nc4cccc(F)c4F)n3)cc2F)cn1	Activity [10]: inactive; Activity [11]: inactive
inactive	inactive	–	–	Cc1cn(-c2ccc(-c3csc(Nc4c(F)cccc4F)n3)cc2F)cn1	Activity [10]: inactive; Activity [11]: inactive
inactive	inactive	Active	Active	Cc1cn(-c2ccc(-c3csc(Nc4ccccc4F)n3)cc2F)cn1	–
inactive	inactive	Active	Active	Cc1cn(-c2ccc(-c3csc(Nc4ccc(F)cc4F)n3)cc2F)cn1	–
inactive	inactive	–	–	Cc1cn(-c2ccc(-c3csc(Nc4cc(F)ccc4F)n3)cc2F)cn1	Activity [10]: inactive; Activity [11]: inactive

Second part, the molecule before the results:

SMILES	Activity [12]	Activity [13]	Activity ([10]; filed as modulator)	Activity ([11]; filed as modulator)	further results
Cc1ccc(Nc2nc(-c3ccc(-n4cnc(C)c4)c(F)c3)cs2)c(F)c1	–	–	–	–	Activity [1]: Dose-Dependent Effect; Activity [2]: Dose-Dependent Effect; Activity [3]: inactive; Activity [4]: inactive
Cc1cn(-c2ccc(-c3csc(NC4C5CC6CC(C5)CC4C6)n3)cc2F)cn1 (stereo unspecified)	–	–	–	–	Activity ([5]; filed as modulator): Active
Cc1cn(-c2ccc(-c3csc(Nc4cc(F)c(F)cc4F)n3)cc2F)cn1	–	–	–	–	Activity [6]: Active; Activity [7]: inactive; Activity [8]: inactive; Activity [9]: inactive
CCc1cc(Nc2nc(-c3ccc(-n4cnc(C)c4)c(F)c3)cs2)c(C)cc1C	–	–	–	–	Activity ([5]; filed as modulator): Active
Cc1cn(-c2ccc(-c3csc(Nc4cc(C)c(C)cc4C)n3)cc2F)cn1	–	–	–	–	Activity ([5]; filed as modulator): Active
Cc1cn(-c2ccc(-c3csc(Nc4cc(Cl)c(Cl)cc4Cl)n3)cc2F)cn1	inactive	inactive	–	–	Activity [10]: inactive; Activity [11]: inactive
Cc1cn(-c2ccc(-c3csc(Nc4ccc(F)cc4)n3)cc2F)cn1	inactive	inactive	Active	Active	–
Cc1cn(-c2ccc(-c3csc(Nc4cc(C)c(F)cc4C)n3)cc2F)cn1	inactive	inactive	Active	Active	–
Cc1cn(-c2ccc(-c3csc(Nc4ccc(F)c(F)c4)n3)cc2F)cn1	inactive	inactive	–	–	Activity [10]: inactive; Activity [11]: inactive
Cc1cn(-c2ccc(-c3csc(Nc4ccc([N+](=O)[O-])cc4)n3)cc2F)cn1	–	–	–	–	Activity ([5]; filed as modulator): Active
Cc1cn(-c2ccc(-c3csc(Nc4cc(Br)c(Br)cc4Br)n3)cc2F)cn1	inactive	inactive	Active	Active	–
Cc1ccc(F)c(Nc2nc(-c3ccc(-n4cnc(C)c4)c(F)c3)cs2)c1	–	–	–	–	Activity [1]: Dose-Dependent Effect; Activity [2]: Dose-Dependent Effect; Activity [3]: inactive; Activity [4]: inactive
Cc1cn(-c2ccc(-c3csc(Nc4ccccc4)n3)cc2F)cn1	–	–	–	–	Activity [5]: inactive
Cc1ccc(Nc2nc(-c3ccc(-n4cnc(C)c4)c(F)c3)cs2)c(C)c1	–	–	–	–	Activity [5]: inactive
Cc1cn(-c2ccc(-c3csc(Nc4ccc(Cl)cc4Cl)n3)cc2F)cn1	inactive	inactive	Active	Active	–
Cc1cn(-c2ccc(-c3csc(Nc4ccc(F)cc4C)n3)cc2F)cn1	–	–	–	–	Activity [1]: Dose-Dependent Effect; Activity [2]: Dose-Dependent Effect; Activity [3]: inactive; Activity [4]: inactive
Cc1cn(-c2ccc(-c3csc(Nc4cc(F)c(C)cc4C)n3)cc2F)cn1	inactive	inactive	–	–	Activity [10]: inactive; Activity [11]: inactive
Cc1cn(-c2ccc(-c3csc(Nc4cc(C)c(C)cc4F)n3)cc2F)cn1	inactive	inactive	Active	Active	–
Cc1cn(-c2ccc(-c3csc(NCc4ccccc4)n3)cc2F)cn1	–	–	–	–	Activity ([5]; filed as modulator): Active
Cc1cn(-c2ccc(-c3csc(Nc4ccc(O)cc4)n3)cc2F)cn1	–	–	–	–	Activity ([5]; filed as modulator): Active
Cc1cn(-c2ccc(-c3csc(Nc4c(F)cc(F)cc4F)n3)cc2F)cn1	–	–	Active	Active	Activity ([12]; filed as modulator): Active; Activity ([13]; filed as modulator): Active
CCc1cc(Nc2nc(-c3ccc(-n4cnc(C)c4)c(F)c3)cs2)c(F)cc1C	–	–	–	–	Activity ([12]; filed as modulator): Active; Activity ([13]; filed as modulator): Active
Cc1cn(-c2ccc(-c3csc(NC4CCCCC4)n3)cc2F)cn1	–	–	–	–	Activity ([5]; filed as modulator): Active
Cc1cn(-c2ccc(-c3csc(Nc4cc(F)ccc4C)n3)cc2F)cn1	–	–	–	–	Activity [1]: Dose-Dependent Effect; Activity [2]: Dose-Dependent Effect; Activity [3]: inactive; Activity [4]: inactive
